Experimental data reported in article PMC6919324 (European journal of pharmaceutics and biopharmaceutics : …, 2019).

Assays:
P-gp [1] = target: T1, P-gp (Homo sapiens, UniProt P08183); assay: Caco-2 transwell basolateral to apical transport of P-gp substrates; assay type: in vitro ADME
P-gp [2] = target: T1, P-gp; assay: Biosimilar mucus transport study of R123 in Caco-2 transwells; assay type: in vitro ADME
P-gp [3] = target: P-gp (Mus musculus, UniProt P21447); assay: Ex vivo mouse jejunum intestinal sac, mucosal to serosal R123 transport; assay type: in vitro ADME, BALB/c mice; details: BALB/c, with microdevices, 3000 microdevices/cm^2
Summary of the method: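 Intestinal sacs from three BALB/c mice aged 18–20 weeks, with one end tied off, were incubated in media at 37°C. Over time the serosal-side solution was removed and replaced with fresh media. Fluorescence of the removed solution was read at excitation 495 nm and emission 560 nm.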

T1 sequence (P08183 whole entry): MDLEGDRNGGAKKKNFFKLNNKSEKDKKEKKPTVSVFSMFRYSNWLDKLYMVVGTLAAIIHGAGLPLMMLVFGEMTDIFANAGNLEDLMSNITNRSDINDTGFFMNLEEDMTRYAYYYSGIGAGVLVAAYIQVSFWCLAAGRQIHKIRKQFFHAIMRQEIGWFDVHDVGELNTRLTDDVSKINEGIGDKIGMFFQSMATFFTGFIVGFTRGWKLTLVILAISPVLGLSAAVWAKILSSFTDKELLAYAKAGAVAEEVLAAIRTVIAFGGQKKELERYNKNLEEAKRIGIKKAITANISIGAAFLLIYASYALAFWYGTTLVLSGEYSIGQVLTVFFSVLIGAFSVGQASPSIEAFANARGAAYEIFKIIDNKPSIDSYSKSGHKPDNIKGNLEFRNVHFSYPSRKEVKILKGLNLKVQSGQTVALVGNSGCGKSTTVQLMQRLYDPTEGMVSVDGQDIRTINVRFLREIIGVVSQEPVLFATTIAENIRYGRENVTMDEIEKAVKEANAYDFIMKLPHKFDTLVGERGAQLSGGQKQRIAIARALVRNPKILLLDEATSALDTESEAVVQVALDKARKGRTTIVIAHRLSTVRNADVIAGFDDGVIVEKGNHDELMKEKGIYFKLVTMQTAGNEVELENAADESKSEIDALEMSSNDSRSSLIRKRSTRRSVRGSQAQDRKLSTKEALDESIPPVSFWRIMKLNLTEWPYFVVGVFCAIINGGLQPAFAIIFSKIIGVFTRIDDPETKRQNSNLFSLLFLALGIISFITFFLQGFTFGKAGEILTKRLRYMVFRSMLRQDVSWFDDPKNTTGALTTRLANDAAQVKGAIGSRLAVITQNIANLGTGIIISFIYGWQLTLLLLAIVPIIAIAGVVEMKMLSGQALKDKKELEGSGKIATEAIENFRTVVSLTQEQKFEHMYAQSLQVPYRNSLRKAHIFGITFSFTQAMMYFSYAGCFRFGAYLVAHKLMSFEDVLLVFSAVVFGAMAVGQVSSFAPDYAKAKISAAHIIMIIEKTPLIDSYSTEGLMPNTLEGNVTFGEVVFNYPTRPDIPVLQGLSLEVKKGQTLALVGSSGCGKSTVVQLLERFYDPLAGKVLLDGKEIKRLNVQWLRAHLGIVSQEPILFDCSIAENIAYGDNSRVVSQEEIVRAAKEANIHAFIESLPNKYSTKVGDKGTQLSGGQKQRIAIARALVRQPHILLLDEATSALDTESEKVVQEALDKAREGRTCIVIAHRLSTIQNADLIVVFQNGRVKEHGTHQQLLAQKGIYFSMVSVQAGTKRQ
Sequence of P-gp (Mus musculus, UniProt P21447) (P21447 whole entry): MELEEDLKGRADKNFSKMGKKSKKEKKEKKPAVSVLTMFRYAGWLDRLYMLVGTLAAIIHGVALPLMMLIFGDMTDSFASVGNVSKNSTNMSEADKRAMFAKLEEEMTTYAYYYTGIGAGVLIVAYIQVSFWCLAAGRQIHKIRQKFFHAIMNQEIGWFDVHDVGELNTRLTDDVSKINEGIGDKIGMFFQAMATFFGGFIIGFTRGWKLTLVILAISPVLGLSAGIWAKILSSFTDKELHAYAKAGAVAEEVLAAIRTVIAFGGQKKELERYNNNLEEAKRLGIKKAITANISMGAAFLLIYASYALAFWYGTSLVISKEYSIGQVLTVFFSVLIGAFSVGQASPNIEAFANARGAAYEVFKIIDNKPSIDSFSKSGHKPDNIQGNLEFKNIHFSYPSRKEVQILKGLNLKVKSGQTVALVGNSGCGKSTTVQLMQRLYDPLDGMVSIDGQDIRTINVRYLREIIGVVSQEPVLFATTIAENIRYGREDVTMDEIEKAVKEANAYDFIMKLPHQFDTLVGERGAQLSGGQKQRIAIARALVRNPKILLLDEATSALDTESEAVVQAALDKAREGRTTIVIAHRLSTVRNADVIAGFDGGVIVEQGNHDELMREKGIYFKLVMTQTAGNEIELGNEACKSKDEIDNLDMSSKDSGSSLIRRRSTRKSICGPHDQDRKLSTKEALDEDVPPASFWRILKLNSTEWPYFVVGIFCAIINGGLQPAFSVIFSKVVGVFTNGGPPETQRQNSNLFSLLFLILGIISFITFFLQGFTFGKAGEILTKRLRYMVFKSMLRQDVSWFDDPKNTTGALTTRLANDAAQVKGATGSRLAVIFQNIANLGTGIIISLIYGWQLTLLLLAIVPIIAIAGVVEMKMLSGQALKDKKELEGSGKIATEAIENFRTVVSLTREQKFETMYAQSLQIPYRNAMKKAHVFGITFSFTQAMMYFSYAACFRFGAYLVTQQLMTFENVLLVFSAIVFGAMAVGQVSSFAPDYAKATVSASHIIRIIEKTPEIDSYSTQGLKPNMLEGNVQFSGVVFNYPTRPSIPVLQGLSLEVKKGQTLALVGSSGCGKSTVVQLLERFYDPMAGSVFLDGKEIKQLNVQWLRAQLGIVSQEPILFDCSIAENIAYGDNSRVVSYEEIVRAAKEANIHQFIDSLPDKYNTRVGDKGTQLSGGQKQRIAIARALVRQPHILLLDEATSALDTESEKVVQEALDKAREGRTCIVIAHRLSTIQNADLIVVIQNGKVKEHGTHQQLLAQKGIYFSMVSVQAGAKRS

Structure (SMILES)	Papp B→A (P-gp [1]) [×10⁻⁶ cm/s]	Papp B→A at 5 µM (P-gp [2]) [×10⁻⁶ cm/s]	Papp at 5 µM (P-gp [3]) [×10⁻⁶ cm/s]
COc1cccc2c1C(=O)c1c(O)c3c(c(O)c1C2=O)C[C@@](O)(C(=O)CO)C[C@@H]3O[C@H]1C[C@H](N)[C@H](O)[C@H](C)O1 [Doxorubicin, doxorubicin]	1.9 ± 0.35		
COC(=O)c1ccccc1-c1c2ccc(=N)cc-2oc2cc(N)ccc12 [R123, rhodamine 123]	8.03 ± 3.5	9.25 ± 3.8	0.35
